Source: article PMC9474599 (Immunity, 2022)
“Also recorded” adds a separate entry of the source. *1 amine or outer side, *2 acyl side, *3 side chain or, on linkers, in order; H or OH if unused. Where a SMILES comes first, the peptide text is derived from it. Bridges are numbered along the chain shown (N, C = ends). Where no end group is shown, it is not given here. [ ]: non-standard residue; d: D form. The star is where a group is joined. X1 = CC(=O)NC(C(=O)OC(C(C)C)C(N[*:1])C(=O)[*:2])C(O)C(C)C; Biotin = O=C1N[C@H]2[C@H](CS[C@H]2CCCCC(=O)*)N1; PhLac = O=C(O)[CH](O)Cc1ccccc1; NMeT = CN[CH](C(=O)O)[CH](C)O; NMeA = CN[CH](C)C(=O)O; NMeDha = C=C(NC)C(=O)O

What was measured:
[1] = target: T1, Mrgpra2b (Mus musculus, UniProt Q91WW4); experiment: FLIPR intracellular Ca2+ mobilization, HEK cells expressing Mrgpra2b; type: cell-based; details: for Mrgpra2 receptor activation: FLIPR Ca2+ mobilization, Figure S1E (negative peptides), Figure 1E
T1 sequence (Q91WW4 1-305): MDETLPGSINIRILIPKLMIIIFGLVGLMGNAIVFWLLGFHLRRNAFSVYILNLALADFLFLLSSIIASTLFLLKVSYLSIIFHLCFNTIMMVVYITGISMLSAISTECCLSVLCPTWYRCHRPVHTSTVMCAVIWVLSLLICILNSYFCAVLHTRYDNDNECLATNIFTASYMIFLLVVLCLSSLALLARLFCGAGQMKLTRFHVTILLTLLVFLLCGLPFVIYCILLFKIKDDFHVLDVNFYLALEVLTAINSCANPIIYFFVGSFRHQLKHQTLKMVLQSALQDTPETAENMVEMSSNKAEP

[2] = tested on: bone marrow neutrophils; experiment: Western blot of IL-1β release from neutrophils; type: cell-based, mouse; details: for Inhibition of hBD3-mediated IL-1β release: WT neutrophils, inhibitor 10μM added together with LTA, n=3
[3] = tested on: bone marrow neutrophils; experiment: Proteome profiler array of neutrophil cytokines and chemokines; type: cell-based, mouse; details: S. aureus LTA 1 μg/mL alone (signal 1), vs control
[4] = tested on: bone marrow neutrophils; experiment: IL-1β and Cxcl2 release from neutrophils; type: cell-based, mouse
Summary of the method: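 MACS-purified bone marrow neutrophils were primed with 1 μg/mL S. aureus lipoteichoic acid for 2 h. hBD3 or mBD14 was then added at 10 μM final. After a further 2 h, supernatants were collected and cells lysed in RIPA buffer. IL-1β and Cxcl2 were measured in both fractions by DuoSet ELISA. 5 mM ATP served as positive control.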

[5] = tested on: neutrophils; experiment: Neutrophil myeloperoxidase; type: cell-based; details: Mrgpra2 dKO mouse neutrophils; hBD3 0-10 μM or 10 μM mBD14, one hour; n=5
Summary of the method: (§1)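 Bone marrow neutrophils were MACS-purified from 8-10-week-old C57BL/6J-background mice of both sexes, with >90% purity by flow cytometry. 2×10^5 cells in RPMI were incubated 1 h with 0, 1, 5 or 10 μM hBD3 or 10 μM mBD14, both dissolved in RPMI. Elastase and MPO in the supernatant were quantified by DuoSet sandwich ELISA.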

[6] = tested on: neutrophils; experiment: Neutrophil elastase release; type: cell-based; details: Mrgpra2 dKO mouse neutrophils; hBD3 0-10 μM or 10 μM mBD14, one hour; n=5
Summary of the method: as §1

[7] = target: T2, Mrgpra2b-GFP (Mus musculus, UniProt Q91WW4); experiment: co-IP of biotin-hBD3 with Mrgpra2b-GFP; type: binding; details: 10μM biotin-hBD3, 4°C overnight, anti-GFP beads, anti-biotin western blot
T2 sequence (Q91WW4 1-305): T1 sequence (Q91WW4 1-305)

[8] = target: T3, Mrgpra2b-GFP (mouse, UniProt Q91WW4 1-305); experiment: flow cytometry on cells
T3 sequence (looked up): T1 sequence (Q91WW4 1-305)

[9] = tested on: S. aureus; experiment: Intradermal S. aureus skin infection, bacterial bioluminescence; type: in vivo, Staphylococcus aureus USA300 LAC::lux in mouse; details: 100ng each, co-injected with S. aureus; bioluminescence 24 hours post-infection; n=8-36
[10] = target: MRGPRX3-FLAG (human) (UniProt Q96LB0)
MRGPRX3-FLAG (human), sequence (Q96LB0 whole entry): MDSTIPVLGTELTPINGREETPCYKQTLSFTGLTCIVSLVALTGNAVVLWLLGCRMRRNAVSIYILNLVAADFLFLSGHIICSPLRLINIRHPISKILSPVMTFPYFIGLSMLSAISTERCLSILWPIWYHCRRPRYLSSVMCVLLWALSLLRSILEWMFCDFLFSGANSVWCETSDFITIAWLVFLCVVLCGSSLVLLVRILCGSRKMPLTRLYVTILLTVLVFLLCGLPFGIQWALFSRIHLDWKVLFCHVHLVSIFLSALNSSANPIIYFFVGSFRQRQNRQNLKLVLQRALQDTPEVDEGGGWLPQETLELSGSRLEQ

[11] = ELISA, LTA 1 μg/mL 2 hours, then 10 μM hBD3 or mBD14 for 2 hours, n=5

Molecule: mBD2: mouse peptide, printed as 'mBD1, 2, 4' (AVGSLKSIGYEAELDHCHTNGGYCVRAICPPSARRPGSCFPEKNPCCKYMK; UniProt P82020 21-71, looked up)
- Mrgpra2 receptor activation [1]: did not trigger receptor activation

Molecule: lipoteichoic acid [LTA]
- Production of pro-IL-1β by LTA ([2]; S. aureus LTA 1 μg/mL, WT and Mrgpra2 dKO neutrophils): induced the production of pro-IL-1β in both WT and Mrgpra2 dKO neutrophils
- Release of IL-1ra, Ccl3, Ccl4, Cxcl2 and TNFα by LTA alone [3]: triggered the release of more IL-1ra, Ccl3, Ccl4, Cxcl2 and TNFα compared to the control
- IL-1β production and release by LTA alone ([4]; S. aureus LTA 1 μg/mL alone (signal 1), Figure 7A, D): induced the production of IL-1β, but the cytokine was not released from the cells
- Priming effect of LTA, WT versus Mrgpra2 dKO neutrophils ([4]; S. aureus LTA 1 μg/mL, Figure 7A, C, D): did not differ between WT or Mrgpra2 dKO neutrophils

Molecule: hBD1: Human peptide hBD1 (DHYNCVSSGGQCLYSACPIFTKIQGTCYRGKAKCCK; UniProt P60022 33-68, looked up)
- Mrgpra2 receptor activation [1]: did not trigger receptor activation

Molecule: FLPKTLRKFFCRIRGGRCAVLNCLGKEEQIGRCSNSGRKCCRKKK (disulfide 11-40, 18-33, 23-41) [mBD14]
- MPO release, Mrgpra2 dKO neutrophils [5]: did not respond to hBD3 or mBD14 stimuli
- Elastase release, Mrgpra2 dKO neutrophils [6]: did not respond to hBD3 or mBD14 stimuli
- Synthesis of IL-1β or Cxcl2, defensin alone ([4]; ELISA, total = secreted + intracellular, defensin alone, no LTA, n=5): did not induce the synthesis of IL-1β or Cxcl2
- Cxcl2 release, LTA-primed Mrgpra2 dKO neutrophils [4, 11]: did not respond to hBD3 or mBD14
- Cxcl2 release, LTA-primed WT neutrophils [4, 11]: released IL-1β and Cxcl2 in response to hBD3 or mBD14 stimuli; also recorded: significant increase in the amount of IL-1β and Cxcl2
- IL-1β release, LTA-primed Mrgpra2 dKO neutrophils [4, 11]: did not respond to hBD3 or mBD14
- IL-1β release, LTA-primed WT neutrophils [4, 11]: released IL-1β and Cxcl2 in response to hBD3 or mBD14 stimuli; also recorded: significant increase in the amount of IL-1β
- EC50 [1]: 18.7 µM
- Mrgpra2 receptor activation [1]: evoked robust receptor activation

Molecule: CC(C)[C@H](NC(=O)c1ccc2ccccc2n1)C(=O)N[C@@H](CC(=O)O)C(=O)COc1c(F)cccc1F [Q-VD-OPh]
- Inhibition of hBD3-mediated IL-1β release [2]: inhibited; also recorded: effectively reduced IL-1β release from WT neutrophils in response to hBD3

Molecule: Biotin-GIINTLQKYYCRVRGGRCAVLSCLPKEEQIGKCSTRGRKCCRRKK (disulfide 11-40, 18-33, 23-41) [biotin-hBD3]
- Co-precipitation with Mrgpra2b-GFP [7]: co-precipitated only with Mrgpra2b-GFP; also recorded: could be co-precipitated

Molecule: C=C1C(=O)NC(C)C(=O)N(C)C(C)C(=O)NC(C(OC(=O)C(NC(C)=O)C(O)C(C)C)C(C)C)C(=O)N(C)C(C(C)OC)C(=O)OC(C)C(NC(C)=O)C(=O)OC(Cc2ccccc2)C(=O)N1C (stereo not shown) [YM-254890] (Ac-T[PhLac][NMeDha]A[NMeA][X1][NMeT](Me); ester 1-C; configuration not given here)
- Inhibition of hBD3-mediated IL-1β release [2]: inhibited

Molecule: hBD2: Human peptide, printed as 'hBD1, 2 and 4' (GIGDPVTCLKSGAICHPVFCPRRYKQIGTCGLPGTKCCKKP; UniProt O15263 24-64, looked up)
- Mrgpra2 receptor activation [1]: did not trigger receptor activation

Molecule: mBD1: mouse peptide mBD1 (DQYKCLQHGGFCLRSSCPSNTKLQGTCKPDKPNCCKS; UniProt P56386 33-69, looked up)
- Mrgpra2 receptor activation [1]: did not trigger receptor activation

Molecule: hBD4: Human peptide, printed as 'hBD1, 2 and 4' (EFELDRICGYGTARCRKKCRSQEYRIGRCPNTYACCLRKWDESLLNRTKP; UniProt Q8WTQ1 23-72, looked up)
- Mrgpra2 receptor activation [1]: did not trigger receptor activation

Molecule: KKINNPVSCLRKGGRCWNRCIGNTRQIGSCGVPFLKCCKRK (disulfide 9-37, 16-30, 20-38) [mBD3]
- EC50 [1]: 42.8 µM

B1: N-terminal biotinylated human beta-defensin 3 (peptide, UniProt P81534 23-67, looked up)
peptide: Biotin-GIINTLQKYYCRVRGGRCAVLSCLPKEEQIGKCSTRGRKCCRRKK
modifications: ends and bridges not checked
- Kd [8]: 15.9 µM

B2: IL-1β: Recombinant IL-1β, R&D systems 401-ML (protein, UniProt P10749 118-269, looked up)
Interleukin-1 beta: VPIRQLHYRLRDEQQKSLVLSDPYELKALHLNGQNINQQVIFSMSFVQGEPSNDKIPVALGLKGKNLYLSCVMKDGTPTLQLESVDPKQYPKKKMEKRFVFNKIEVKSKVEFESAEFPNWYISTSQAEHKPVFLGNNSGQDIIDFTMESVSS
- Bacterial load / anti-S. aureus rescue, Def cKO mice [9]: rescued the anti-S. aureus defect of Mrgpra2 dKO and Def cKO mice; also recorded: significantly reduced the bacterial load
- Bacterial load / anti-S. aureus rescue, Mrgpra2 dKO mice [9]: rescued the anti-S. aureus defect of Mrgpra2 dKO and Def cKO mice; also recorded: significantly reduced the bacterial load

B3: Cxcl2: recombinant mouse Cxcl2, R&D (protein, UniProt P10889 28-100, looked up)
C-X-C motif chemokine 2: AVVASELRCQCLKTLPRVDFKNIQSLSVTPPGPHCAQTEVIATLKGGQKVCLDPEAPLVQKIIQKILNKGKAN
- Bacterial load / anti-S. aureus rescue, Def cKO mice [9]: did not rescue Mrgpra2 or Def KO phenotypes; also recorded: did not alter the mutant phenotypes
- Bacterial load / anti-S. aureus rescue, Mrgpra2 dKO mice [9]: did not rescue Mrgpra2 or Def KO phenotypes; also recorded: did not alter the mutant phenotypes

B4: Human beta-defensin 3 (peptide)
peptide: GIINTLQKYYCRVRGGRCAVLSCLPKEEQIGKCSTRGRKCCRRKK
modifications: ends and bridges not checked; cysteine pairing not given here
- EC50 of FLIPR intracellular calcium mobilization in HEK cells expressing MRGPRX3 [10]: 10.8 µM
